Reference: paper PMC8341738 (RSC Chemical Biology, 2021)

What was measured:
Fra1 [1] = molecular target: T1, Fra1 (Homo sapiens, UniProt P15407); test: Isothermal titration calorimetry, Fra1W titrated into Fra1; format: binding
T1 sequence (P15407 129-162): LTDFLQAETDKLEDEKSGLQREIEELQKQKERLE

[2] = Circular dichroism spectra, peptides in isolation; format: physicochemical; settings: CD, 150 μM total peptide, 10 mM potassium phosphate, 100 mM potassium fluoride, pH 7.0
Fra1 [3] = molecular target: T1, Fra1; test: Circular dichroism spectra, 1:1 mixture with Fra1; format: binding; settings: 1:1 with Fra1, 150 μM total peptide, pH 7.0
Method in brief: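 Fra1 and test peptide mixed 1:1 at 75 μM each (150 μM total) in 10 mM potassium phosphate, 100 mM KF, pH 7.0. Far-UV CD in a 1 mm cell, 300–190 nm, 1 nm steps, 0.5 s per point, three scans averaged. Spectra taken at 20 °C, at 5 °C, and at 20 °C after thermal denaturation to check refolding. Reported as mean residue ellipticity; 222/208 ratio used to judge oligomerisation.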

cJun [4] = test: Circular dichroism spectra, mixture with cJun; format: binding; settings: CD at 20 °C, mixed with cJun, 150 μM total peptide, pH 7.0
cJun [5] = test: CD thermal denaturation, mixture with cJun; format: binding; settings: cJun–Fra1W; CD at 222 nm, 150 μM total peptide, pH 7
Method in brief: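 Equimolar peptide pair at 150 μM total in 10 mM potassium phosphate, 100 mM KF, pH 7. Ellipticity at 222 nm recorded from 0 to 90 °C in 1 °C steps with a 30 s pause at each step, signal averaged over 4 s. Reversible curves (≥95%) were least-squares fitted to a two-state model (modified Gibbs–Helmholtz) to give Tm.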

Fra1–cJun = test: CD dimer exchange experiments; format: binding; settings: CD at 20 °C, 150 μM total, equimolar, pH 7.0
Method in brief: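 Dimer exchange by CD: equimolar peptide mixtures at 150 μM total peptide in 10 mM potassium phosphate, 100 mM potassium fluoride, pH 7.0. Equilibrated spectra recorded at 20 °C in a 1 mm cell, 300–190 nm in 1 nm steps, 0.5 s per wavelength, three scans averaged. Data expressed as mean residue ellipticity and superimposed across mixing orders.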

[6] = Size-exclusion chromatography, single peptides; format: physicochemical; settings: Superdex Peptide 10/300 GL; 20 μM total peptide; 10 mM potassium phosphate, 100 mM potassium fluoride, pH 7.0; 0.5 mL min^−1; room temperature; monomeric
Fra1 [7] = molecular target: T1, Fra1; test: Size-exclusion chromatography, mixture with Fra1; format: binding; settings: Fra1–Fra1W mixture, 20 μM total peptide, pH 7.0; dimeric
Method in brief: (§1)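 Peptide mixture at 20 μM total peptide in 10 mM potassium phosphate, 100 mM KF, pH 7.0, run at room temperature on a peptide gel-filtration column at 0.5 mL min⁻¹. Elution times compared against previously characterised monomeric and heterodimeric coiled-coil reference peptides.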

cJun [8] = test: Size-exclusion chromatography, mixture with cJun; format: binding; settings: cJun–Fra1W mixture, 20 μM total peptide, pH 7.0; monomeric
Method in brief: as §1

Fra1 [9] = molecular target: T1, Fra1; test: Protein-fragment complementation assay; format: cell-based; settings: competition selection in liquid M9 medium, ten rounds, E. coli

Substance: Ac-KAAALKQKAYALKQQIAALKKQVAALKQKIAALK-NH2 [Fra1W]
- Kd (Fra1 [1]): 917 nM
- N (stoichiometric measure of binding) (Fra1 [1]; ITC, 20 °C, pH 7.0): 1.06
- helical content [2]: 60%
- CD signal vs averaged homomeric signals (Fra1 [3]; CD at 20 °C): an increase from the averaged homomeric signals of Fra1 and Fra1W
- 222/208 nm ratio (Fra1 [3]; CD): 1.06
- α-helical content of Fra1–Fra1W complex (Fra1 [3]; CD): 75%
- α-helical content relative to Fra1 in isolation (Fra1 [3]; CD): more than three times that of the target Fra1 in isolation
- CD signal vs averaged homomeric signals (cJun [4]): superimposed with the averaged homomeric signals
- thermal denaturation profile vs average of component peptides (cJun [5]): no difference from the average of the component peptides
- dimer exchange on addition of Fra1W to Fra1–cJun (Fra1–cJun): an increase in signal was observed
- dimer exchange on addition of Fra1 to cJun–Fra1W (Fra1–cJun): the CD signal increased from the average of the component samples
- dimer exchange on addition of cJun to Fra1–Fra1W (Fra1–cJun): no exchange of binding partner had occurred
- SEC elution time (oligomeric state) [6]: approximately 20 min
- SEC elution time (oligomeric state) (Fra1 [7]): approximately 19 min
- SEC elution time (oligomeric state) (cJun [8]): approximately 20 min
- PCA selection outcome (Fra1 [9]): one clean DNA sequence in the pool after ten rounds of competition selection passaging
